The record followed here is ChEMBL document CHEMBL1938301, “Cyclohexane 1,3-diones and their inhibition of mutant SOD1-dependent protein aggregation and toxicity in PC12 cells” (Bioorg Med Chem, 2012).

Assay [1] in a line: Inhibition of SOD1 G93A mutant protein aggregation-mediated cytotoxicity in rat PC12 cells expressing yellow fluorescent protein assessed as increase in cell viability. Type of assay: cell-based. As to conditions: PC-12.
For assay [2], the system named is PC-12. The assay is described as follows: Inhibition of SOD1 G93A mutant protein aggregation-mediated cytotoxicity in rat PC12 cells expressing yellow fluorescent protein assessed as increase in cell viability relative to radicicol. In kind it is cell-based. The arrangement: concentration or dose not given beside the values. In a few lines:
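PC12 cells expressing G93A SOD1-YFP; MG132 proteasome inhibition induces cytotoxic mutant SOD1 aggregates. Cell survival measured as protection read-out; efficacy expressed relative to radicicol positive control.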

A word on the pEC50: it is −log10 of the EC50, conventionally taken in molar units.

pEC50: −log10 of the molar value. A value given as a limit tells only on which side of the number the result lay.

Turning to `O=C1CC(=O)CC(c2cc(-c3ccc(F)cc3)cc(-c3ccc(F)cc3)c2)C1`, the pEC50 in assay [1] was 5.51. Moreover, the Efficacy in assay [2] was 100%.
The matching figures for `O=C1CC(=O)CC(c2cc(F)cc(F)c2)C1`: 5.09 and 100%.
The matching figures for `O=C1CC(=O)CC(c2ccccc2F)C1`: less than 4.49 and 100%.
For `CC(Oc1cc(Cl)cc(Cl)c1)C1CC(=O)CC(=O)C1` (racemic) the same measures were 5.85 and 100%.
In the case of `O=C1CC(=O)CC(c2ccccc2C(F)(F)F)C1`, the pEC50 in assay [1] is 5.49. Besides, the Efficacy in assay [2] worked out at 100%.
With `O=C1CC(=O)CC(c2cc(-c3cccc(Cl)c3)cc(C(F)(F)F)c2)C1`, in assay [1], the pEC50 was 5.81. Besides, in assay [2], the Efficacy came out at 100%.
On to `CCn1c2ccccc2c2cc(C3CC(=O)CC(=O)C3)ccc21`, for which, in assay [1], the pEC50 was 5.51. Moreover, in assay [2], the Efficacy is 100%.
For `O=C1CC(=O)CC(c2cccc(C(F)(F)F)c2)C1` the same measures were 5.48 and 100%.
The matching figures for `O=C1CC(=O)CC(c2cccc(-c3cc(F)cc(F)c3)c2)C1`: 5.91 and 100%.
The matching figures for `CC(C)c1cccc(C2CC(=O)CC(=O)C2)c1`: 5.80 and 100%.
Take `Cc1ccccc1C1CC(=O)CC(=O)C1`: the negative-log EC50 (pEC50) in assay [1] is 5.47. Moreover, the Efficacy in assay [2] turned out to be 100%.
The matching figures for `CCOc1cccc(C2CC(=O)CC(=O)C2)c1OCC`: 5.40 and 100%.
Regarding `O=C1CC(=O)CC(c2cccc(-c3ccc(Cl)cc3)c2)C1`, the pEC50 in assay [1] is 5.45. The Efficacy in assay [2] came out at 100%.
`O=C1CC(=O)CC(c2cc(Cl)cc(-c3ccccc3)c2)C1`: in assay [1], the pEC50 is 5.96. Besides, in assay [2], the Efficacy stood at 100%.
For `O=C1CC(=O)CC(c2ccc(OCc3ccccc3)cc2)C1` the same measures were less than 4.49 and 100%.
The matching figures for `CC1(COc2cc(C(F)(F)F)cc(C(F)(F)F)c2)CC(=O)CC(=O)C1`: 6.15 and 100%.
For `O=C1CC(=O)CC(CC(c2ccccc2)c2ccccc2)C1` the same measures were 5.46 and 100%.
In the case of `O=C1CC(=O)CC(c2cccc(-c3ccccc3)c2)C1`, in assay [1], the pEC50 is 5.91. Also, the Efficacy in assay [2] was 100%.
The matching figures for `CC(C)(C)c1ccc(C2CC(=O)CC(=O)C2)cc1`: 5.00 and 100%.
For `O=C1CC(=O)CC(COc2ccccc2)C1` the same measures were less than 4.49 and 100%.
For `O=C1CC(=O)CC(c2ccccc2Cl)C1` the same measures were less than 4.49 and 100%.
On to `O=C1CC(=O)CC(c2ccc3ccccc3c2)C1`, for which the pEC50 in assay [1] is 5.21. Moreover, the Efficacy in assay [2] came out at 100%.
For `O=C1CC(=O)CC(c2ccccc2Br)C1` the same measures were less than 4.49 and 100%.
For `O=C1CC(=O)CC(c2c(Cl)cccc2Cl)C1` the same measures were 4.61 and 100%.
For `O=C1CC(=O)CC(c2ccc(F)cc2F)C1` the same measures were less than 4.49 and 100%.
As for `CC(C)(C)OC(=O)N1CCN(c2ccc(C3CC(=O)CC(=O)C3)cc2)CC1`, in assay [1], the negative logarithm of the EC50 (pEC50) is 5.08. Further, the Efficacy in assay [2] was found to be 100%.
For `Cc1cccc(C2CC(=O)CC(=O)C2)c1C`, in assay [1], the negative logarithm of the EC50 (pEC50) is 5.62. For the same molecule, the Efficacy in assay [2] stood at 100%.
Turning to `O=C1CC(=O)CC(c2cccc(Cl)c2)C1`, the negative-log EC50 (pEC50) in assay [1] was 5.19. Besides, the Efficacy in assay [2] was determined as 100%.
The matching figures for `O=C1CC(=O)CC(c2cccc(Oc3ccc(Cl)cc3)c2)C1`: 5.66 and 100%.
Regarding `O=C1CC(=O)CC([C@@H]2C[C@H]2c2cc(C(F)(F)F)cc(C(F)(F)F)c2)C1` (racemic), in assay [1], the negative-log EC50 (pEC50) was 6.15. The Efficacy in assay [2] amounted to 100%.
For `CSc1ccc(C2CC(=O)CC(=O)C2)cc1` the same measures were less than 4.49 and 100%.
